Published values from different studies.
Each line is one published result; the experiments were not run side by side.
Target: Casein kinase I isoform gamma-2 (CSNK1G2, Homo sapiens, UniProt P78368)

SMILES	read-out	action	method	tested at	quantity	result
CC(C)(C)c1nc2c(s1)c1nc(N)ncc1c1ccc(NS(=O)(=O)c3c(F)cccc3F)c(F)c12	enzyme activity	inhibitor	radiometric	1 µM	remaining activity	104%
COc1cc2ncnc(Nc3ccc(Oc4ccccc4)cc3C)c2cc1OC	enzyme activity	inhibitor	–	1 µM	inhibition	5%
COc1cc(Nc2c(C#N)cnc3cc(OCCCN4CCN(C)CC4)c(OC)cc23)c(Cl)cc1Cl	cell-free assay	–	–	0.5 µM	remaining signal	98.3%
COc1cc(Cl)c(C(=O)N[C@@H](CN[C@H]2CC[C@@H](N)CC2)Cc2ccc(C#N)cc2)cc1-c1ccc(CN[C@H](C)c2ccc(C)cc2)o1	enzyme activity	inhibitor	–	1 µM	remaining activity	112%
CCc1ccccc1C(=O)Nc1n[nH]c2c(C)c(F)c(C3C(C#N)=C(C)N(C)C(C)=C3C#N)cc12	cell-free assay	–	competition with immobilised ligand	1 µM	remaining binding	97%
CN(CCCC(F)(F)F)c1nccc(-c2cnn3ncccc23)n1	binding	–	–	1 µM	remaining binding	100%
COc1ccc2c(O[C@@H]3C[C@H]4C(=O)N[C@]5(C(=O)O)CC5/C=C\CCCCC[C@H](NC(=O)OC5CCCC5)C(=O)N4C3)cc(-c3csc(NC(=O)C(C)C)n3)nc2c1C (stereo partly shown)	cell-free assay	–	competition with immobilised ligand	1 µM	remaining binding	90%
Cc1cc(NC(=O)c2cccc3cc(-c4cccc5[nH]nc(N)c45)ccc23)ccc1F	enzyme activity	inhibitor	–	0.1 µM	activity vs control	102%
CN1CC(Oc2cnc(C#N)cc2-c2ccn3nc(NC(=O)C4CC4)cc3c2)C1	enzyme activity	inhibitor	–	1 µM	inhibition	-2%
CCCOc1ccc([C@@H]2[C@@H](C(=O)O)[C@H](c3ccc4c(c3)OCO4)CN2CC(=O)Nc2c(CC)cccc2CC)cc1	cell-free assay	–	competition with immobilised ligand	1 µM	remaining binding	96%
COc1cc2ncnc(Nc3ccc(F)c(Cl)c3)c2cc1OCCCN1CCOCC1	cell-free assay	–	–	0.5 µM	remaining signal	98.1%
CS(=O)(=O)Nc1cccc(-c2csc(NC(=O)CSc3nc4nccnc4c(=O)n3CCc3ccccc3)n2)c1	enzyme activity	inhibitor	–	10 µM	inhibition	8%
CCCS(=O)(=O)Nc1ccc(F)c(C(=O)c2c[nH]c3ncc(-c4ccc(Cl)cc4)cc23)c1F	enzyme activity	inhibitor	–	1 µM	inhibition	< 10%
O=C1NC(=O)c2cc(Nc3ccc(F)cc3)c(Nc3ccc(F)cc3)cc21	cell-free assay	–	–	0.5 µM	remaining signal	97.5%
O=C(NCCCC1CCCCC1)c1ccc(CNC(=O)c2cnn(-c3ccccc3)c2C(F)(F)F)cc1	cell-free assay	–	competition with immobilised ligand	0.1 µM	remaining binding	96%
Cc1ccc(Nc2nccc(N(C)c3ccc4c(C)n(C)nc4c3)n2)cc1S(N)(=O)=O	cell-free assay	inhibitor	–	0.5 µM	remaining signal	96.9%
Nc1cnc(N2CCc3cc(S(=O)(=O)Nc4c(F)cc(Cl)cc4F)cc(N4CCCC4=O)c32)nc1	cell-free assay	–	competition with immobilised ligand	1 µM	remaining binding	88%
Nc1ncnc2occ(-c3ccc(NC(=O)Nc4cc(C(F)(F)F)ccc4F)cc3)c12	cell-free assay	inhibitor	–	20 µM	remaining signal	6.8%
NS(=O)(=O)c1cc(NC(=O)Cc2ccccc2)ccc1Oc1cccc(Cl)c1	cell-free assay	–	competition with immobilised ligand	1 µM	remaining binding	100%
CNC(=O)c1cc(Oc2ccc(NC(=O)Nc3ccc(Cl)c(C(F)(F)F)c3)cc2)ccn1	enzyme activity	inhibitor	–	0.3 µM	inhibition	5%
CC1=C(C#N)[C@@H](c2ccc3[nH]nc(C)c3c2)C(C#N)=C(c2ccc(Cl)cc2)N1	cell-free assay	–	competition with immobilised ligand	1 µM	remaining binding	100%
O=C(Nc1cnn(-c2csc(C(=O)NC3COC3)c2)c1)Nc1c(F)cccc1Cl	enzyme activity	inhibitor	–	5 µM	remaining activity	90.2%
